Data set [1] can be described thus: Antiproliferative activity against HUVEC after 72 hrs by resazurin dye reduction assay. Format: cell-based. The settings on record: human, HUVEC cells.
The test system of a further data set is K562. Put plainly: Antiproliferative activity against human K562 cells after 72 hrs by resazurin dye reduction assay. Format: functional. The note with it: K562, 72 h. In outline:
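K-562 cells grown at 37 °C in RPMI 1640 with ultraglutamine, gentamicin and 10% heat-inactivated FBS. About 10,000 cells seeded per well in 0.1 mL medium. Compounds were dissolved in DMSO, diluted in DMEM and incubated with cells for 72 h at 37 °C, humidified, 5% CO2. Viable cells were read by CellTiter-Blue resazurin fluorescence. GI50 was taken where the dose-response curve crosses 50% of untreated control, with 4 parallels per concentration.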

The nature of data set [2]: Octanol-water partition coefficient, log P by RP-HPLC method. Format: physicochemical.
Another data set deals with HeLa. Put plainly: Cytotoxicity against human HeLa cells after 72 hrs by methylene blue staining. Format: functional. In short, it runs like this: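 HeLa cells were cultured at 37 °C in RPMI 1640 with ultraglutamine, gentamicin and 10% heat-inactivated FBS, then pre-incubated 48 h without compound. Compound dilutions went onto the subconfluent monolayers, followed by 72 h at 37 °C, humidified, 5% CO2. Cells were fixed with glutaraldehyde, stained 15 min with 0.05% methylene blue and eluted with 0.33 N HCl, with OD read at 660 nm. CC50 was taken at 50% of untreated control, with 4 parallels per concentration.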

A further data set addresses Albumin (Homo sapiens, UniProt P02768). Briefly: Binding affinity to HSA after 30 mins assessed as quenching of intrinsic HSA fluorescence emission by spectrofluorimetric assay. Format: ADME. In outline: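 Intrinsic tryptophan fluorescence of HSA at 2 µM final in PBS pH 7.4. Compound stocks were made in DMSO and titrated at increasing concentrations, with 30 min incubation at ambient temperature. Kd came from a quadratic binding equation fitted by nonlinear least squares (Marquardt).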

Values after ≈ are worked out from the molar mass of the structure shown. Some results are limits rather than exact numbers.

Chain of Albumin (P02768 whole entry): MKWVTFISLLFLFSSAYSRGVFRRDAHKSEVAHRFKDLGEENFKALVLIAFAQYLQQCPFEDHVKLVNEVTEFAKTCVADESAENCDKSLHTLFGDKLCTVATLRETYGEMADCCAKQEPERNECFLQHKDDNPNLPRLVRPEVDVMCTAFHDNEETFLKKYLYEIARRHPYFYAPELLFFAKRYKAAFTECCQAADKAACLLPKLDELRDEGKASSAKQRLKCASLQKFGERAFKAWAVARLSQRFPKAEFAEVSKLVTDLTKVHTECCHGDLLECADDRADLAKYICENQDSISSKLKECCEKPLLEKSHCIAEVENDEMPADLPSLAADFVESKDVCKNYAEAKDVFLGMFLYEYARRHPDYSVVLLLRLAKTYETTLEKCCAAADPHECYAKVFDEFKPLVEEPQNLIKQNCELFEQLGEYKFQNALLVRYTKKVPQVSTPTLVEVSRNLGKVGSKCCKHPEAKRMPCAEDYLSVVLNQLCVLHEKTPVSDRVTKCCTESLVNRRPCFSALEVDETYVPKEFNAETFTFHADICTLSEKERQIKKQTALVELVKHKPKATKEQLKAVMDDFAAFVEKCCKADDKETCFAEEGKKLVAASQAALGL

In data set [1], `Cc1ccc(NC(=O)c2ccc(CN3CCN(C)CC3)cc2)cc1Nc1nccc(-c2cccnc2)n1` [IMATINIB] came in with a GI50 at 72 h of 10.9 µg/mL (≈ 22.1 µM). This compound also displayed a GI50 in the data set with K562 of 0.1 µg/mL (≈ 0.203 µM).

`O=C1C(N2CCCC2)=NN(c2ccc(Cl)cc2)CN1c1ccccc1Cl` returned a logP in data set [2] of 4.6. This compound also returned a GI50 at 72 h in data set [1] of 18.9 µg/mL (≈ 48.6 µM). In addition, in the data set on K562, it took 8.6 µg/mL (≈ 22.1 µM) to inhibit growth by half (GI50). For the same compound, in the data set with HeLa, the CC50 is greater than 50 µg/mL. For the same compound, the Kd at Albumin came out at 2.77 µM.

The compound `CN(C)C1=NN(c2ccccc2)CN(c2ccccc2Cl)C1=O` gave a logP in data set [2] of 3.6. The compound further displayed a GI50 at 72 h in data set [1] of 34.5 µg/mL (≈ 105 µM). The compound also displayed a GI50 with K562 of 5.8 µg/mL (≈ 17.6 µM). The compound further yielded a CC50 in the data set on HeLa of 39.5 µg/mL (≈ 120 µM). For the same compound, the Kd on Albumin is 7.96 µM.

For the compound `COc1cccc2c1C(=O)c1c(O)c3c(c(O)c1C2=O)C[C@@](O)(C(=O)CO)C[C@@H]3O[C@H]1C[C@H](N)[C@H](O)[C@H](C)O1` [DOXORUBICIN], the logP in data set [2] is 0.71. Moreover, in data set [1], the GI50 at 72 h amounted to 0.1 µg/mL (≈ 0.184 µM). In the data set with K562, the GI50 turned out to be 1 µg/mL (≈ 1.84 µM). The midpoint of cytotoxicity in the data set on HeLa, the CC50, lay at 2 µg/mL (≈ 3.68 µM).

`O=C1C(N2CCOCC2)=NN(c2ccc(Cl)cc2)CN1c1ccccc1Cl` returned a logP in data set [2] of 4. In data set [1], the GI50 at 72 h stood at 45.6 µg/mL (≈ 113 µM). Also, the GI50 in the data set on K562 was greater than 50 µg/mL. The compound further gave a half-maximal cytotoxic concentration (CC50) with HeLa greater than 50 µg/mL.

In data set [2], `O=C1C(N2CCCCC2)=NN(c2ccc(Cl)cc2)CN1c1ccccc1Cl` registered a logP of 5. Besides, the GI50 at 72 h in data set [1] is greater than 50 µg/mL. The compound also returned a GI50 in the data set with K562 greater than 50 µg/mL. This compound registered a cytotoxic concentration (CC50) in the data set with HeLa greater than 50 µg/mL.

`O=C1C(N2CCCC2)=NN(c2ccccc2)CN1c1ccccc1Cl` showed a logP in data set [2] of 4. Also, it took 40.9 µg/mL (≈ 115 µM) to inhibit growth in data set [1] by half (GI50 at 72 h). Also, it took 5.2 µg/mL (≈ 14.7 µM) to inhibit growth in the data set on K562 by half (GI50). This compound also came in with a CC50 with HeLa of 44.3 µg/mL (≈ 125 µM). For the same compound, the Kd at Albumin turned out to be 2.46 µM.

`O=C1C(N2CCCCC2)=NN(c2ccccc2)CN1c1ccccc1Cl`: in data set [2], the logP came to 4.6. Besides, in data set [1], the GI50 at 72 h was 24.7 µg/mL (≈ 67 µM). Also, the GI50 in the data set with K562 is 42 µg/mL (≈ 114 µM). In the data set on HeLa, this compound came in with a CC50 of 26 µg/mL (≈ 70.5 µM).

In turn, `O=C1C(N2CCOCC2)=NN(c2ccccc2)CN1c1ccccc1Cl` registered a logP in data set [2] of 3.5. The compound also registered a GI50 at 72 h in data set [1] greater than 50 µg/mL. In the data set with K562, the GI50 is greater than 50 µg/mL. The compound further gave a CC50 in the data set with HeLa greater than 50 µg/mL.

Regarding `CN(C)C1=NN(c2ccc(Cl)cc2)CN(c2ccccc2Cl)C1=O`, the logP in data set [2] came out at 4.2. In addition, the GI50 at 72 h in data set [1] was determined as 16.1 µg/mL (≈ 44.3 µM). This compound came in with a GI50 in the data set with K562 of 11 µg/mL (≈ 30.3 µM). The compound also had a CC50 in the data set with HeLa of 39.4 µg/mL (≈ 108 µM). Moreover, on Albumin, the Kd worked out at 10.2 µM.

These data come from ChEMBL document CHEMBL1157585, “Synthesis and characterization of novel 1,2,4-triazine derivatives with antiproliferative activity” (Bioorg Med Chem, 2010).
